Laboratory results published in ChEMBL document CHEMBL4680135, “Design, synthesis and biological evaluation of indole-2-carboxylic acid derivatives as IDO1/TDO dual inhibitors” (Eur J Med Chem, 2020).

Tests used:
[1] = biological target: Indoleamine 2,3-dioxygenase 1 (Homo sapiens, UniProt P14902); assay: Inhibition of recombinant human IDO1 assessed as reduction in kynurenine formation using L-tryptophan as substrate incubated for 45 mins by microplate reader assay
[2] = biological target: Tryptophan 2,3-dioxygenase (Homo sapiens, UniProt P48775); assay: Inhibition of recombinant human TDO assessed as reduction in kynurenine formation using L-tryptophan as substrate incubated for 45 mins by microplate reader assay
Procedure, shortened: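 Purified recombinant human TDO (0.05 μM) in 100 mM potassium phosphate pH 6.5 with 40 mM neutralized ascorbate, 200 μg/mL catalase, 20 μM methylene blue, L-Trp substrate and compound; 37 °C, 45 min. Stopped with 30% TCA, 65 °C 15 min, then 2% p-dimethylaminobenzaldehyde in acetic acid; absorbance 490 nm; IC50 by curve fitting.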

Chain of Tryptophan 2,3-dioxygenase (P48775 whole entry): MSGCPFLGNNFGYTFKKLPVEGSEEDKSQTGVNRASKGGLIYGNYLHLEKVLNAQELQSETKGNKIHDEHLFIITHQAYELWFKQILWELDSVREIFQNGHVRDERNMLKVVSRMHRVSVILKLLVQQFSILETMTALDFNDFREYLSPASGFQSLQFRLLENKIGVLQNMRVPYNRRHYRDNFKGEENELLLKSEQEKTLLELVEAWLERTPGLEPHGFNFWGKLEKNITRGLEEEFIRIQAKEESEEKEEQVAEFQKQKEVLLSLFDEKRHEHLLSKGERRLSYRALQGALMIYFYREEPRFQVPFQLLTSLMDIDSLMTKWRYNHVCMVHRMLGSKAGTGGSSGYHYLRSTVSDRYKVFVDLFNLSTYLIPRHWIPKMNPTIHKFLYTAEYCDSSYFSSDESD
Chain of Indoleamine 2,3-dioxygenase 1 (P14902 whole entry): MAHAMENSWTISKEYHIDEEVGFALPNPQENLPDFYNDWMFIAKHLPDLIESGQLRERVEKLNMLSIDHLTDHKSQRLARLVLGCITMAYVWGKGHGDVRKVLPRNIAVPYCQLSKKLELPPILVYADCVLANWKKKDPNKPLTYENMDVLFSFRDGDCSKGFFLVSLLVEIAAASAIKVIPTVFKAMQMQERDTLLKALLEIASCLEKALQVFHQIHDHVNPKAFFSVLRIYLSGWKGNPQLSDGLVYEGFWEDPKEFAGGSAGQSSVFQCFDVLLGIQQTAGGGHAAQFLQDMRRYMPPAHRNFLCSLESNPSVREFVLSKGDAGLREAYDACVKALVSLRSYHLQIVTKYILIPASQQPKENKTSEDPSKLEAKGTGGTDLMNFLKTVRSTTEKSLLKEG

SMILES | IC50 [1] [µM] | IC50 [2] [µM]
CC(=O)Nc1cc(Nc2ccc(OC(F)(F)F)cc2)c2cc(C(=O)O)[nH]c2c1 | 23.7 | 5.71
CC(=O)Nc1cc(Nc2cccc3[nH]ncc23)c2cc(C(=O)O)[nH]c2c1 | 7.52 | 6.78
CC(=O)Nc1cc(Nc2ccc(OC(F)F)cc2)c2cc(C(=O)O)[nH]c2c1 | 3.18 | 5.5
O=C(O)c1cc2c(Nc3ccc(F)c4[nH]c(C(=O)O)cc34)ccc(F)c2[nH]1 | 2.72 | 3.48
CC(=O)Nc1cc(Nc2ccc(F)c(OCc3ccccc3)c2)c2cc(C(=O)O)[nH]c2c1 | 10 | 5.24
Fc1ccc(Nc2ccc(F)c3[nH]ccc23)cc1Cl | > 100 | 
COc1cc(Nc2ccc(F)c3[nH]c(C(=O)O)cc23)cc(OC)c1OC | 22.2 | 23.3
O=C(O)c1cc2c(Sc3ccc(F)c(Cl)c3)ccc(F)c2[nH]1 | > 100 | 
O=C(O)c1cc2c(Nc3ccc(F)c(Cl)c3)cc([N+](=O)[O-])cc2[nH]1 | > 100 | > 100
CCNc1cc(Nc2ccc(F)c(Cl)c2)c2cc(C(=O)O)[nH]c2c1 | 1.75 | 3.53
O[C@H](C[C@H]1c2c(F)cccc2-c2cncn21)[C@H]1CC[C@H](O)CC1 [NAVOXIMOD] |  | 0.8
CC(=O)Nc1cc(Nc2ccc(F)c(Cl)c2)c2cc(C(=O)O)[nH]c2c1 | 8.4 | 8.48
O=C(O)c1cc2c(Nc3ccc(F)c4[nH]ccc34)ccc(F)c2[nH]1 | > 100 | 
O=C(O)c1cc2c(Nc3ccc(Cl)c(Cl)c3)ccc(F)c2[nH]1 | > 100 | 
COc1ccc(Nc2ccc(F)c3[nH]c(C(=O)O)cc23)cc1Cl | > 100 | 
O=C(O)c1cc2c(Nc3ccc(F)c(OC(F)(F)F)c3)ccc(F)c2[nH]1 | 16.3 | 16.5
N/C(=N\O)c1cc2c(Nc3ccc(F)c(Cl)c3)ccc(F)c2[nH]1 | > 100 | 
COc1ccc(Nc2cc(NC(C)=O)cc3[nH]c(C(=O)O)cc23)nc1 | 4.73 | 5.27
O=C(O)c1cc2c(Nc3ccc(F)c(Cl)c3)cc(F)cc2[nH]1 | > 100 | 
O=C(O)c1cc2c(Nc3ccc(F)c(F)c3)ccc(F)c2[nH]1 | > 100 | 
OCc1cc2c(Nc3ccc(F)c(Cl)c3)ccc(F)c2[nH]1 | > 100 | 
Cn1c(C(=O)O)cc2c(Nc3ccc(F)c(Cl)c3)ccc(F)c21 | > 100 | 
N#Cc1cc2c(Nc3ccc(F)c(Cl)c3)ccc(F)c2[nH]1 | > 100 | 
Cc1cc2c(Nc3ccc(F)c(Cl)c3)ccc(F)c2[nH]1 | > 100 | 
Cc1cc(Nc2ccc(F)c(Cl)c2)c2cc(C(=O)O)n(C)c2c1 | > 100 | 

SMILES | IC50 [1] [µM] | IC50 [2] [µM]
COc1cc(Cl)cc(Nc2ccc(F)c3[nH]c(C(=O)O)cc23)c1 | > 100 | 
Cc1ccc(Nc2ccc(F)c(Cl)c2)c2cc(C(=O)O)[nH]c12 | > 100 | 
CC(=O)Nc1cc(Nc2ccc(F)c(F)c2)c2cc(C(=O)O)[nH]c2c1 | 1.17 | 1.55
O=C(O)c1cc2c(Nc3cccc4[nH]ccc34)ccc(F)c2[nH]1 | > 100 | 
O=C(Nc1ccc(F)c2[nH]c(C(=O)O)cc12)c1ccc(F)c(Cl)c1 | > 100 | 
COc1cc(Nc2ccc(F)c3[nH]c(C(=O)O)cc23)ccc1F | 54.4 | 31.4
CC(=O)Nc1cc(Nc2ccc(C(F)(F)F)cc2)c2cc(C(=O)O)[nH]c2c1 | 55.5 | 23.2
COc1cc(Nc2ccc(F)c3[nH]c(C(=O)O)cc23)cc(C(F)(F)F)c1 | > 100 | 
O=C(O)c1cc2c(Nc3ccc(F)c(Br)c3)ccc(F)c2[nH]1 | 9.93 | 10.5
CC(=O)Nc1cc(Nc2ccc(F)c(OC(F)(F)F)c2)c2cc(C(=O)O)[nH]c2c1 | 1.37 | 3.62
COc1ccc(Nc2cc(NC(C)=O)cc3[nH]c(C(=O)O)cc23)cc1 | 1.71 | 3.01
O=C(O)c1cc2c(Nc3ccc(F)c(Cl)c3)ccc([N+](=O)[O-])c2[nH]1 | > 100 | 
NC(=O)c1cc2c(Nc3ccc(F)c(Cl)c3)ccc(F)c2[nH]1 | > 100 | 
COc1cc(Nc2cc(NC(C)=O)cc3[nH]c(C(=O)O)cc23)ccc1F | 1.23 | 2.49
COc1cc(Nc2ccc(F)c(Cl)c2)c2cc(C(=O)O)[nH]c2c1 | > 100 | 
CC(=O)Nc1cc(Nc2ccc(F)c(Oc3ccccc3)c2)c2cc(C(=O)O)[nH]c2c1 | 5.83 | 1.44
O=C(Nc1ccc(F)c(Cl)c1)Nc1ccc(F)c2[nH]c(C(=O)O)cc12 | > 100 | 
CC(=O)Nc1cc(Nc2ccc(F)cc2)c2cc(C(=O)O)[nH]c2c1 | 5.28 | 7.69
COc1ccc(Nc2cc(NC(C)=O)cc3[nH]c(C(=O)O)cc23)cn1 | 3.41 | 3.62
N#Cc1cc(Nc2ccc(F)c(Cl)c2)c2cc(C(=O)O)[nH]c2c1 | > 100 | > 100
O=C(O)c1cc2c(Nc3ccc(C(F)(F)F)c(Cl)c3)ccc(F)c2[nH]1 | > 100 | 
CCCOc1cc(Nc2cc(NC(C)=O)cc3[nH]c(C(=O)O)cc23)ccc1F | 1.48 | 4.46
CC(=O)Nc1cc(Nc2ccc(F)c(Cl)c2)c2cc(C(=O)O)sc2c1 | > 100 | 
O=C(O)c1cc2c(Nc3ccc(F)c(Cl)c3)ccc(F)c2[nH]1 | 40.7 | 99.2
CC(=O)Nc1cc(Nc2ccc(F)c(-c3ccsc3)c2)c2cc(C(=O)O)[nH]c2c1 | 3.89 | 2.53

SMILES | IC50 [1] [µM] | IC50 [2] [µM]
O=C(O)c1cc2c(NCc3ccc(F)c(Cl)c3)ccc(F)c2[nH]1 | > 100 | 
COc1ccc(C(=O)O)c(Nc2ccc(F)c3[nH]c(C(=O)O)cc23)c1 | > 100 | 
O=C(O)c1cc2c(Nc3ccc(F)c(Cl)c3)cc(Cl)cc2[nH]1 | > 100 | 
CC(=O)Nc1cc(Nc2ccc(F)c(OCC3CC3)c2)c2cc(C(=O)O)[nH]c2c1 | 3.11 | 4.09
O=C(O)c1cc2c(Nc3ccc(F)c(Cl)c3)ccc(Cl)c2[nH]1 | > 100 | 
CC(=O)Nc1cc(Nc2ccc(F)nc2)c2cc(C(=O)O)[nH]c2c1 | 38.5 | 46.1
N#Cc1cc(Nc2ccc(F)c3[nH]c(C(=O)O)cc23)ccc1F | > 100 | 
COc1ccc(Nc2ccc(F)c(Cl)c2)c2cc(C(=O)O)[nH]c12 | 32.4 | 19.5
CC(=O)Nc1cc(Nc2ccc(F)c(OC(C)C)c2)c2cc(C(=O)O)[nH]c2c1 | 3.09 | 6.46
CCNC1=C/C(=N\c2ccc(F)c(Cl)c2)c2cc(C(=O)O)[nH]c2C1=O | 0.018 | 0.025
N#Cc1ccc(Nc2ccc(F)c(Cl)c2)c2cc(C(=O)O)[nH]c12 | > 100 | 
CC(=O)Nc1cc(Nc2ccc(F)c(C)c2)c2cc(C(=O)O)[nH]c2c1 | 1.83 | 1.7
CC(=O)Nc1cc(Nc2ccc(F)cn2)c2cc(C(=O)O)[nH]c2c1 | 10.8 | 11.7
O=C(NO)c1cc2c(Nc3ccc(F)c(Cl)c3)ccc(F)c2[nH]1 | > 100 | 
CC(=O)Nc1ccc(Nc2ccc(F)c(Cl)c2)c2cc(C(=O)O)[nH]c12 | > 100 | 
CC(=O)Nc1cc(Nc2ccc(F)c(C3CC3)c2)c2cc(C(=O)O)[nH]c2c1 | 2.95 | 5.45
CC(=O)Nc1cc(Nc2ccc(F)c(OCC(F)(F)F)c2)c2cc(C(=O)O)[nH]c2c1 | 4.62 | 9.63
O=C(O)c1cc2c(Nc3cc(Br)ccc3F)ccc(F)c2[nH]1 | 28.1 | 41.4
O=C(Cc1ccc(F)c(Cl)c1)Nc1ccc(F)c2[nH]c(C(=O)O)cc12 | > 100 | 
CCOc1cc(Nc2cc(NC(C)=O)cc3[nH]c(C(=O)O)cc23)ccc1F | 2.2 | 5.13
O=C(O)c1cc2c(C(=O)Nc3ccc(F)c(Cl)c3)ccc(F)c2[nH]1 | > 100 | 
O=C(O)c1cc2c(Nc3ccc(OC(F)(F)F)c(Cl)c3)ccc(F)c2[nH]1 | > 100 | 
O=C(O)c1cc2c(Nc3ccc(F)c(Cl)c3)cccc2[nH]1 | > 100 | 
Cc1cc(Nc2ccc(F)c(Cl)c2)c2cc(C(=O)O)[nH]c2c1 | 35.6 | 22.5
